ChEMBL document CHEMBL3588853, “Synthesis, biological evaluation, and molecular docking studies of novel 1-benzene acyl-2-(1-methylindol-3-yl)-benzimidazole derivatives as potential tubulin polymerization inhibitors” (Eur J Med Chem, 2015)

How the values were obtained:
HepG2 = assay: Growth inhibition of human HepG2 cells assessed as inhibition of cell proliferation after 24 hrs by MTT assay; assay type: functional; details: HepG2, 24 h
Method in brief: (§1)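 Cells seeded at (1–5) × 10^3 per well and grown 12 h at 37 °C. Compounds added at increasing concentrations in medium with 10% FBS for 24 h. MTT dye then added, followed by 3–4 h at 37 °C. Medium discarded, formazan dissolved in DMSO and plate read. GI50 calculated relative to DMSO-treated control wells.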

Tubulin (Bos taurus) = Tubulin (Bos taurus) (UniProt Q6B856+Q862F3); details: at 5 µM
A549 = assay: Growth inhibition of human A549 cells assessed as inhibition of cell proliferation after 24 hrs by MTT assay; assay type: functional; details: A549, 24 h; method in brief: as §1
MCF7 = assay: Growth inhibition of human MCF7 cells assessed as inhibition of cell proliferation after 24 hrs by MTT assay; assay type: functional; details: MCF7, 24 h; method in brief: as §1
Tubulin = Tubulin (Bos taurus, UniProt Q6B856+Q862F3); assay: Inhibition of bovine brain tubulin polymerization extent after 20 mins by turbidimetrically
Sequence of Tubulin (Q6B856 whole entry): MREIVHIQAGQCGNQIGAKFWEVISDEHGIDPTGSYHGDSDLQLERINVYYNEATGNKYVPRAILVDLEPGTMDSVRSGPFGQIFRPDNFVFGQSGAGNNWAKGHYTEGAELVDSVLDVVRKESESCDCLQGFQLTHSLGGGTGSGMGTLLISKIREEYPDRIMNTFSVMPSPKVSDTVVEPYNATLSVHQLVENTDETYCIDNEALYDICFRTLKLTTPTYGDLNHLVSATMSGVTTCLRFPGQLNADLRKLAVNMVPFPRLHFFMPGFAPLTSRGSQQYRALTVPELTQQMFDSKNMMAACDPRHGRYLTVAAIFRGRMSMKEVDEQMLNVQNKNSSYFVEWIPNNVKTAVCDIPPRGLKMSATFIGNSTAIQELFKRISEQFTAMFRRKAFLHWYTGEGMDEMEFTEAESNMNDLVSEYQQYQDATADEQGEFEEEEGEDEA
Sequence of Tubulin (Q862F3 whole entry): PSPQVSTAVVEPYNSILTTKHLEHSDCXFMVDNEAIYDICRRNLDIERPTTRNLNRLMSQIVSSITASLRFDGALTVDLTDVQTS

| SMILES | GI50 (HepG2) [µM] | inhibition (Tubulin (Bos taurus)) [%] | GI50 (A549) [µM] | GI50 (MCF7) [µM] | IC50 (Tubulin) [µM] |
| --- | --- | --- | --- | --- | --- |
| COc1ccccc1C(=O)n1c(-c2cn(C)c3ccc(Br)cc23)nc2ccccc21 | 34.6 | 68 | 12.8 | 36.2 | 17.3 |
| Cn1cc(-c2nc3ccccc3n2C(=O)c2cccc(Br)c2)c2ccccc21 | 61.4 | 52 | 34.2 | 63.4 | 35.2 |
| Cn1cc(-c2nc3ccccc3n2C(=O)c2ccccc2Br)c2ccccc21 | 68.2 | 50 | 43.2 | 70.1 | 42.9 |
| Cn1cc(-c2nc3ccccc3n2C(=O)c2cccc(Br)c2)c2cc(Br)ccc21 | 67.3 | 51 | 38.5 | 68.2 | 39.7 |
| COc1ccc2c(c1)c(-c1nc3ccccc3n1C(=O)c1ccccc1)cn2C | 37.9 | 64 | 16.7 | 38.4 | 19.6 |
| Cn1cc(-c2nc3ccccc3n2C(=O)c2ccccc2Br)c2cc(Br)ccc21 | 72.1 | 48 | 46.7 | 73.6 | 45.6 |
| COc1ccccc1C(=O)n1c(-c2cn(C)c3ccccc23)nc2ccccc21 | 31.8 | 70 | 12.3 | 32.1 | 15.9 |

These reach a lower GI50 (HepG2). Values come first.

| GI50 (HepG2) [µM] | inhibition (Tubulin (Bos taurus)) [%] | GI50 (A549) [µM] | GI50 (MCF7) [µM] | IC50 (Tubulin) [µM] | SMILES |
| --- | --- | --- | --- | --- | --- |
| 23.6 | 73 | 11.9 | 23.9 | 8.4 | COc1ccc2c(c1)c(-c1nc3ccccc3n1C(=O)c1ccccc1OC)cn2C |
| 18.9 | 75 | 11.3 | 19.2 | 6.3 | COc1ccc(C(=O)n2c(-c3cn(C)c4ccc(Br)cc34)nc3ccccc32)cc1 |
| 11.7 | 84 | 4.6 | 14.6 | 3.3 | COc1cccc(C(=O)n2c(-c3cn(C)c4ccc(OC)cc34)nc3ccccc32)c1 |
| 8.4 | 87 | 3.1 | 10.2 | 2.1 | COc1ccc(C(=O)n2c(-c3cn(C)c4ccccc34)nc3ccccc32)cc1OC |
| 7.4 | 93 | 2.8 | 9.4 |  | COc1ccc(/C=C\c2cc(OC)c(OC)c(OC)c2)cc1O [COMBRETASTATIN A4] |
| 4.3 | 95 | 2.6 | 5.4 | 1.6 | COc1cc(C(=O)n2c(-c3cn(C)c4ccccc34)nc3ccccc32)cc(OC)c1OC |
